Data set [1] deals with T1, Prostaglandin G/H synthase 1 (Ovis aries, UniProt P05979).
T1 sequence (P05979 whole entry): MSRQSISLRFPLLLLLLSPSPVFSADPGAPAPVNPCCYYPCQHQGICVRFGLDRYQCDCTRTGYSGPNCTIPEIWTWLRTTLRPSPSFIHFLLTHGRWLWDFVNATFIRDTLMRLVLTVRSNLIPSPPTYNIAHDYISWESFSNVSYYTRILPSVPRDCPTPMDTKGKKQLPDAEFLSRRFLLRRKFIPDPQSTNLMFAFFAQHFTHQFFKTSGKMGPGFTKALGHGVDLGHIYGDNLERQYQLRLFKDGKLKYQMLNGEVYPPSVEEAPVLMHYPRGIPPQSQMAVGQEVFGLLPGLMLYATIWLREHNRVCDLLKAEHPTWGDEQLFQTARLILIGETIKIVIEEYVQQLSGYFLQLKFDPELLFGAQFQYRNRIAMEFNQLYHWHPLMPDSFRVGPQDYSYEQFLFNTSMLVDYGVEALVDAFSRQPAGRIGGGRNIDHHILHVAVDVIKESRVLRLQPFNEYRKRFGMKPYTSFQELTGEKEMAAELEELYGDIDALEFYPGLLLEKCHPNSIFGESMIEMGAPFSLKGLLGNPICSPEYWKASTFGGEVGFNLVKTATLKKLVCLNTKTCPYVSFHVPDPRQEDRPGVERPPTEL
Briefly: Inhibition of ovine COX1 assessed as reduction in PGH2 production by enzyme immunoassay.

For data set [2], the system named is Rattus norvegicus. Briefly: Antiinflammatory activity in Sprague-Dawley rat assessed as inhibition of carrageenan-induced paw edema at 70 mg/kg, po pretreated for 1 hr followed by carrageenan challenge and measured after 3 hrs by plethysmometer relative to control. Type of data set: functional. Put shortly: (§1)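 Modified Winter's method in young adult male Sprague-Dawley rats (160-200 g, groups of six), starved 24 h. Oral dose given 1 h before subplantar injection of 0.1 mL 1% carrageenan in sterile pyrogen-free 0.9% NaCl. Paw volume measured by water displacement plethysmometry before and at 3 and 4 h. % inhibition vs controls; mean ± S.E.M.; unpaired one-tailed Student's t-test.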
On the technique in general: In the carrageenan paw model, swelling and tenderness develop within hours.

Data set [3] relates to Rattus norvegicus. The data set is described as follows: Antiinflammatory activity in Sprague-Dawley rat assessed as inhibition of carrageenan-induced paw edema at 70 mg/kg, po pretreated for 1 hr followed by carrageenan challenge and measured after 4 hrs by plethysmometer relative to control. Format: functional. The method in brief:
as §1

Data set [4] concerns Rattus norvegicus. Briefly: Toxicity in Sprague-Dawley rat at 70 mg/kg, po. Format: organism-based. The conditions noted are these: in vivo.
In data set [5] the test system is Mus musculus. Briefly: Analgesic activity in CD1 mouse assessed as inhibition of acetic acid-induced writhings at 10 mg/kg, po pretreated for 30 mins followed by acetic acid challenge for 5 mins and measured for 30 mins relative to control. Format: functional. The method in brief: (§2)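 Male Swiss CD1 mice, 4-5 weeks, 25 ± 5 g, acclimatized one week. Dose adjusted to body weight and given orally by feeding needle 30 min before i.p. acetic acid (25 mg/kg; 0.25 mL/25 g). NaCl solution served as control. […] Mean ± S.E.M., at least four mice; one-way ANOVA with Student-Newman-Keuls.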

Data set [6] relates to Mus musculus. Briefly: Analgesic activity in CD1 mouse assessed as inhibition of acetic acid-induced writhings at 20 mg/kg, po pretreated for 30 mins followed by acetic acid challenge for 5 mins and measured for 30 mins relative to control. Format: functional. Put shortly: as §2
Background: An intraperitoneal irritant provokes the stretching counted in writhing tests.

Data set [7] relates to Mus musculus. The data set is described as follows: Analgesic activity in CD1 mouse assessed as inhibition of acetic acid-induced writhings at 70 mg/kg, po pretreated for 30 mins followed by acetic acid challenge for 5 mins and measured for 30 mins relative to control. Type of data set: functional. The method in brief:
as §2

The test system of the next data set is HT-29. Briefly: Growth inhibition of human HT-29 cells by MTT assay. Type of data set: cell-based. (Formazan colour is commonly taken as a measure of viable cells.)
Data set [8] deals with Mus musculus. The data set is described as follows: Analgesic activity in CD1 mouse assessed as inhibition of acetic acid-induced writhings at 70 mg/kg, po pretreated for 30 mins followed by acetic acid challenge. The conditions noted are these: TDE = time-dependent effect. Type of data set: functional, organism-based. Put shortly: as §2
In data set [9] the test system is Rattus norvegicus. Briefly: Ulcerogenicity in Sprague-Dawley rat assessed as gastric lessions at 70 mg/kg, po measured after 4 hrs. Format: toxicity, organism-based. The conditions noted are these: in vivo. The method in brief:
(§3)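 Male Sprague-Dawley rats, 180 ± 20 g, acclimatized one week, 3 per group. Oral dosing by feeding needle, adjusted to body weight; saline and carboxymethylcellulose served as controls. Killed 4 h after dosing; stomach opened along the greater curvature, rinsed with saline, and lesions scored under a magnifying glass.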

The test system of data set [10] is Rattus norvegicus. The data set is described as follows: Ulcerogenicity in Sprague-Dawley rat assessed as hyperemia at 70 mg/kg, po measured after 4 hrs. Format: toxicity, organism-based. The conditions noted are these: in vivo. The method in brief: as §3

The structures appear in SMILES notation. A value given as a limit tells only on which side of the number the result lay.

`CC(C(=O)O)c1cccc(C(=O)c2ccccc2)c1` (configuration not stated) [KETOPROFEN]: the IC50 (in general, the concentration needed to halve the response being measured) in [1] is 0.11 µM.
Consider `CC(C)Cc1ccc(S(C)(=O)=O)cc1`, for which, in [1], the IC50 amounted to 7.02 µM. Besides, the inhibition in vivo (commonly how much of the control response was suppressed) at 70 mg/kg is 9.6% in the data set with Rattus norvegicus [2] and 9.5% in the data set with Rattus norvegicus [3]. For the same compound, the Activity result in the data set on Rattus norvegicus [4] was “Non-Toxic”.
On to `CC(C)Cc1ccc(C(C)C(=O)O)cc1` (configuration not stated) [IBUPROFEN], for which the inhibition in vivo at 70 mg/kg in the data set on Rattus norvegicus [3] was determined as 23.9%; with Mus musculus [7], 66.7%. Further, in the data set on Mus musculus [5], the inhibition in vivo at 10 mg/kg came to 48%. Moreover, the inhibition in vivo at 20 mg/kg in the data set on Mus musculus [6] came out at 53%.
On to `CS(=O)(=O)c1ccc(C(=O)c2ccc(Cl)cc2)cc1`, for which the IC50 in data set [1] stood at 5.29 µM. Also, the inhibition in vivo at 70 mg/kg stood at 14.9% in the data set on Rattus norvegicus [2] and 18.9% with Rattus norvegicus [3]. The Activity result in the data set on Rattus norvegicus [4] is on record as “Non-Toxic”.
For `COc1ccc2c(c1)c(S(C)(=O)=O)c(C)n2C(=O)c1ccc(Cl)cc1`, the IC50 in [1] is 0.39 µM; in the data set on HT-29 it was over 200 µM. Besides, the inhibition in vivo at 70 mg/kg in the data set with Rattus norvegicus [2] worked out at 29.9%; in the data set with Rattus norvegicus [3] it was 32.5%. The Activity result with Rattus norvegicus [4] was “Non-Toxic”.
As for `COc1ccc2cc(S(C)(=O)=O)ccc2c1`, the values for the IC50 (in data set [1]; in the data set on HT-29) were 0.04 µM and over 200 µM, respectively. The inhibition in vivo at 70 mg/kg is 29.4% with Rattus norvegicus [2], 34.6% with Rattus norvegicus [3] and 60.1% in the data set with Mus musculus [7]. Further, the Activity entry was “Non-Toxic” in the data set on Rattus norvegicus [4], “Non-Toxic” with Rattus norvegicus [9] and “Toxic” in the data set with Rattus norvegicus [10]. For the same compound, the inhibition in vivo at 10 mg/kg in the data set on Mus musculus [5] was 49.3%. In addition, in the data set with Mus musculus [6], the inhibition in vivo at 20 mg/kg came out at 56.2%. The inhibition result in the data set with Mus musculus [8] is “Tde”.
`CN1c2ccccc2Sc2ccc(S(C)(=O)=O)cc21`: in [1], the IC50 is 1.36 µM. For the same compound, the Activity entry in the data set on Rattus norvegicus [4] is on record as “Non-Toxic”.
On to `CS(=O)(=O)c1ccc(C(=O)c2ccoc2)cc1`, for which the figures for the IC50 (in [1]; with HT-29) were 0.18 µM and over 200 µM, respectively. For the same compound, the figures for the inhibition in vivo at 70 mg/kg with Rattus norvegicus [2], in the data set with Rattus norvegicus [3] and in the data set on Mus musculus [7] were 27.6%, 25.9% and 64.9%, respectively. Further, the Activity result in the data set on Rattus norvegicus [4] and in the data set on Rattus norvegicus [9] was “Non-Toxic” throughout. Also, the inhibition in vivo at 10 mg/kg with Mus musculus [5] turned out to be 45.9%. The inhibition in vivo at 20 mg/kg with Mus musculus [6] came to 50.5%. The inhibition result in the data set with Mus musculus [8] is “Tde”.
Consider `CS(=O)(=O)c1cccc(Oc2ccccc2)c1`, for which the IC50 in [1] amounted to 4.89 µM. In addition, the inhibition in vivo at 70 mg/kg worked out at 27.8% in the data set on Rattus norvegicus [2] and 25.4% with Rattus norvegicus [3]. In addition, the Activity entry in the data set on Rattus norvegicus [4] is on record as “Non-Toxic”.
Regarding `CN1c2ccccc2Sc2ccc(CC(=O)O)cc21` [METIAZINIC ACID], in data set [1], the IC50 amounted to 6.23 µM.
For `CC(C(=O)O)c1cccc(Oc2ccccc2)c1` (configuration not stated) [FENOPROFEN], the IC50 in data set [1] is 2.73 µM.

The values are drawn from ChEMBL document CHEMBL4229432, “Synthesis and biological properties of aryl methyl sulfones” (Bioorg Med Chem, 2018).
